# Results gathered from unrelated publications.
# CSF1R autoinhibited: Macrophage colony-stimulating factor 1 receptor, autoinhibited (CSF1R, Homo sapiens, UniProt P07333)
# CSF1R: Macrophage colony-stimulating factor 1 receptor (CSF1R, Homo sapiens, UniProt P07333)
target,test,setting,measurement,value,SMILES
CSF1R autoinhibited,binding,0.1 µM,remaining binding,53%,C1=C/COCc2cc(ccc2OCCN2CCCC2)Nc2nccc(n2)-c2cccc(c2)COC/1
CSF1R autoinhibited,cell-free assay,1 µM,inhibition,0%,C=CC(=O)N1CCC([C@@H]2CCNc3c(C(N)=O)c(-c4ccc(Oc5ccccc5)cc4)nn32)CC1
CSF1R,cell-free assay,1 µM,remaining signal,53%,C#Cc1cnc(Nc2ccnc(CO)c2)nc1Nc1ccccc1S(C)(=O)=NC#N (centres unmarked)
CSF1R autoinhibited,"binding, competition with immobilised ligand",1 µM,remaining binding,87%,Cc1ccc(NC(=O)c2ccnc(C(F)(F)F)c2)cc1-c1cc(OCCO)nc(N2CCOCC2)c1
CSF1R,"enzyme activity, inhibitor",1 µM,inhibition,0%,CC#CC(=O)N1CCC[C@H]1c1nc(-c2ccc(C(=O)Nc3ccccn3)cc2)c2c(N)nccn12
CSF1R,"cell-free assay, competition with immobilised ligand",25 µM,remaining binding,61%,N#Cc1ccc(NC(=O)Nc2ccccc2)cc1
CSF1R,"binding, competition with immobilised ligand",1 µM,remaining binding,58%,COc1ccc2[nH]c3c4[nH]c5ccc(OC)cc5c4c4c(c3c2c1)C(=O)NC4=O
CSF1R,"binding, competition with immobilised ligand",0.5 µM,remaining binding,88%,CCCCC(=O)Nc1ccc(-c2ccc3ncn(CCC)c(=O)c3c2)cn1
